These results are taken from PMC9090800 (RSC Advances, 2018).

≈ marks a conversion by molar mass, not a printed value.

Holding throughout (format): cell-based
Series [1] has as its system C. albicans (ATCC 90028). Nature of the series: In vitro anticandidal activity, broth dilution. Particulars: Candida albicans, ATCC90028, 24 h, read-out: IC50 ± S.D, C. albicans. Put shortly:
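Broth dilution followed the NCCLS protocol. Test compound in DMSO was diluted in PBS, then tested at 1000 to 7.8 μg mL−1 in SD broth with about 2.5 × 10^3 cells per mL in 96-well plates. Plates were shaken 24 h at 30 °C, 150 rpm, and read at OD580. IC50 was the concentration halving absorbance versus untreated cells, taken from a log10 concentration versus % inhibition plot. Triplicates were run on separate occasions, with fluconazole as positive control.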

Series [2] can be described thus: Hemolytic assay. The settings on record: human, human red blood cells (erythrocyte suspension in PBS). The essentials:
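Fresh human blood was collected in EDTA and spun 10 min at 2000 rpm. Erythrocytes were washed three times in PBS and made to a 10% (v/v) suspension, then diluted 1:10. Equal volumes of cells and test compound dilution series in PBS were incubated in triplicate for 1 h at 37 °C and re-centrifuged. Supernatant A450 was expressed relative to buffer (0%) and 1% Triton X-100 (100% lysis). Fluconazole was the reference.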

Series [3] concerns human embryonic kidney (HEK-293) cells. Nature of the series: Cytotoxicity by MTT assay. The settings on record: HEK-293, 100 μg mL^−1, 24 h. Put shortly: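 HEK-293 cells grown as monolayers in DMEM with 10% FBS, penicillin and streptomycin, 37 °C, 5% CO2, at most 30 passages. Seeded at about 8 × 10^3 cells per well, 24 h before dosing. Test compound (DMSO stock diluted in PBS) given at 10–200 μg mL−1 for 24 h at 37 °C. Serum-free medium, then MTT (5 mg mL−1 in PBS), 4 h. Formazan dissolved in DMSO, A570 read. Triplicate; viability relative to untreated cells.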

For the molecule `CCOC(=O)c1nc2ccccc2c(=O)n1Cc1cn(-c2ccccc2)nn1` [Compound 5a, Ethyl 4-oxo-3-((1-phenyl-1H-1,2,3-triazol-4-yl)methyl)-3,4-dihydroquinazoline-2-carboxylate], in series [1], the 50% inhibitory concentration (IC50) was determined as 228 ± 3.8 µg/mL (≈ 607 µM).
As for `CCOC(=O)c1nc2ccccc2c(=O)n1Cc1cn(-c2ccccc2Cl)nn1` [Compound 5b, Ethyl 3-((1-(2-chlorophenyl)-1H-1,2,3-triazol-4-yl)methyl)-4-oxo-3,4-dihydroquinazoline-2-carboxylate], in series [1], the IC50 amounted to 124 ± 18.4 µg/mL (≈ 304 µM).
Regarding `CCOC(=O)c1nc2ccccc2c(=O)n1Cc1cn(-c2ccccc2F)nn1` [Compound 5c, Ethyl 3-((1-(2-fluorophenyl)-1H-1,2,3-triazol-4-yl)methyl)-4-oxo-3,4-dihydroquinazoline-2-carboxylate], in series [1], the IC50 was 110 ± 4.8 µg/mL (≈ 279 µM).
In the case of `CCOC(=O)c1nc2ccccc2c(=O)n1Cc1cn(-c2ccccc2C)nn1` [Compound 5d, Ethyl 4-oxo-3-((1-o-tolyl-1H-1,2,3-triazol-4-yl)methyl)-3,4-dihydroquinazoline-2-carboxylate], in series [1], the IC50 is 297 ± 5.9 µg/mL (≈ 763 µM).
In turn, `CCOC(=O)c1nc2ccccc2c(=O)n1Cc1cn(-c2ccccc2OC)nn1` [Compound 5e, Ethyl 3-((1-(2-methoxyphenyl)-1H-1,2,3-triazol-4-yl)methyl)-4-oxo-3,4-dihydroquinazoline-2-carboxylate] returned a hemolysis at 1 h, 1000 μg mL^−1 in series [2] below 20%. In addition, in series [3], the “cell viability (MTT)” value is listed as “no significant decrease in cell viability”. Moreover, in series [1], the IC50 was 18.6 ± 3.4 µg/mL (≈ 45.9 µM).
`CCOC(=O)c1nc2ccccc2c(=O)n1Cc1cn(-c2ccccc2[N+](=O)[O-])nn1` [Compound 5f, Ethyl 3-((1-(2-nitrophenyl)-1H-1,2,3-triazol-4-yl)methyl)-4-oxo-3,4-dihydroquinazoline-2-carboxylate]: the IC50 in series [1] is 269 ± 5.5 µg/mL (≈ 641 µM).
Take `CCOC(=O)c1nc2ccccc2c(=O)n1Cc1cn(-c2cccc(F)c2)nn1` [Compound 5h, Ethyl 3-((1-(3-fluorophenyl)-1H-1,2,3-triazol-4-yl)methyl)-4-oxo-3,4-dihydroquinazoline-2-carboxylate]: the IC50 in series [1] is 510 ± 6.4 µg/mL (≈ 1300 µM).
Take `CCOC(=O)c1nc2ccccc2c(=O)n1Cc1cn(-c2cccc(C)c2)nn1` [Compound 5i, Ethyl 4-oxo-3-((1-m-tolyl-1H-1,2,3-triazol-4-yl)methyl)-3,4-dihydroquinazoline-2-carboxylate]: the IC50 in series [1] is 353 ± 11.1 µg/mL (≈ 905 µM).
Take `CCOC(=O)c1nc2ccccc2c(=O)n1Cc1cn(-c2cccc(OC)c2)nn1` [Compound 5j, Ethyl 3-((1-(3-methoxyphenyl)-1H-1,2,3-triazol-4-yl)methyl)-4-oxo-3,4-dihydroquinazoline-2-carboxylate]: the IC50 in series [1] came to 340 ± 7.4 µg/mL (≈ 840 µM).
`CCOC(=O)c1nc2ccccc2c(=O)n1Cc1cn(-c2cccc([N+](=O)[O-])c2)nn1` [Compound 5k, Ethyl 3-((1-(3-nitrophenyl)-1H-1,2,3-triazol-4-yl)methyl)-4-oxo-3,4-dihydroquinazoline-2-carboxylate]: the IC50 in series [1] worked out at 143 ± 2.5 µg/mL (≈ 339 µM).
Still for that read-out and setting: to `CCOC(=O)c1nc2ccccc2c(=O)n1Cc1cn(-c2ccc(Cl)cc2)nn1` [Compound 5l, Ethyl 3-((1-(4-chlorophenyl)-1H-1,2,3-triazol-4-yl)methyl)-4-oxo-3,4-dihydroquinazoline-2-carboxylate] belongs 216 ± 3.5 µg/mL (≈ 526 µM).
Still for that read-out and setting: to `CCOC(=O)c1nc2ccccc2c(=O)n1Cc1cn(-c2ccc(F)cc2)nn1` [Compound 5m, Ethyl 3-((1-(4-fluorophenyl)-1H-1,2,3-triazol-4-yl)methyl)-4-oxo-3,4-dihydroquinazoline-2-carboxylate] belongs 209 ± 6.5 µg/mL (≈ 532 µM); to `CCOC(=O)c1nc2ccccc2c(=O)n1Cc1cn(-c2ccc(OC)cc2)nn1` [Compound 5o, Ethyl 3-((1-(4-methoxyphenyl)-1H-1,2,3-triazol-4-yl)methyl)-4-oxo-3,4-dihydroquinazoline-2-carboxylate], 394.3 ± 1.7 µg/mL (≈ 973 µM).
For the molecule `CCOC(=O)c1nc2ccccc2c(=O)n1Cc1cn(-c2ccc([N+](=O)[O-])cc2)nn1` [Compound 5p, Ethyl 3-((1-(4-nitrophenyl)-1H-1,2,3-triazol-4-yl)methyl)-4-oxo-3,4-dihydroquinazoline-2-carboxylate], the IC50 in series [1] stood at 151 ± 15.7 µg/mL (≈ 360 µM).
For the molecule `CCOC(=O)c1nc2ccccc2c(=O)n1Cc1cn(-c2ccc(C(=O)O)cc2)nn1` [Compound 5q, 4-(4-((2-(ethoxycarbonyl)-4-oxoquinazolin-3(4H)-yl)methyl)-1H-1,2,3-triazol-1-yl)benzoic acid], the IC50 in series [1] was 342 ± 5.7 µg/mL (≈ 816 µM).
For the molecule `O=C(O)c1nc2ccccc2c(=O)n1Cc1cn(-c2ccccc2)nn1` [Compound 6a, 4-Oxo-3-((1-phenyl-1H-1,2,3-triazol-4-yl)methyl)-3,4-dihydroquinazoline-2-carboxylic acid], in series [1], the IC50 came out at 119 ± 7.6 µg/mL (≈ 342 µM).
Regarding `O=C(O)c1nc2ccccc2c(=O)n1Cc1cn(-c2ccccc2Cl)nn1` [Compound 6b, 3-((1-(2-Chlorophenyl)-1H-1,2,3-triazol-4-yl)methyl)-4-oxo-3,4-dihydroquinazoline-2-carboxylic acid], in series [1], the IC50 was 169 ± 3.4 µg/mL (≈ 442 µM).
`O=C(O)c1nc2ccccc2c(=O)n1Cc1cn(-c2ccccc2F)nn1` [Compound 6c, 3-((1-(2-Fluorophenyl)-1H-1,2,3-triazol-4-yl)methyl)-4-oxo-3,4-dihydroquinazoline-2-carboxylic acid] showed a hemolysis at 1 h, 1000 μg mL^−1 in series [2] below 20%. The “cell viability (MTT)” value in series [3] is on record as “no significant decrease in cell viability”. The concentration for half-maximal inhibition (IC50) in series [1] was 101 ± 3.7 µg/mL (≈ 276 µM).
In the case of `Cc1ccccc1-n1cc(Cn2c(C(=O)O)nc3ccccc3c2=O)nn1` [Compound 6d, 4-Oxo-3-((1-o-tolyl-1H-1,2,3-triazol-4-yl)methyl)-3,4-dihydroquinazoline-2-carboxylic acid], the IC50 in series [1] amounted to 131 ± 4.3 µg/mL (≈ 363 µM).
Take `O=C(O)c1nc2ccccc2c(=O)n1Cc1cn(-c2ccccc2[N+](=O)[O-])nn1` [Compound 6f, 3-((1-(2-Nitrophenyl)-1H-1,2,3-triazol-4-yl)methyl)-4-oxo-3,4-dihydroquinazoline-2-carboxylic acid]: the IC50 in series [1] is 701 ± 23.6 µg/mL (≈ 1790 µM).
For `O=C(O)c1nc2ccccc2c(=O)n1Cc1cn(-c2cccc(Cl)c2)nn1` [Compound 6g, 3-((1-(3-Chlorophenyl)-1H-1,2,3-triazol-4-yl)methyl)-4-oxo-3,4-dihydroquinazoline-2-carboxylic acid], the IC50 in series [1] stood at 100 ± 4 µg/mL (≈ 263 µM).
Still for that read-out and setting: to `O=C(O)c1nc2ccccc2c(=O)n1Cc1cn(-c2cccc(F)c2)nn1` [Compound 6h, 3-((1-(3-Fluorophenyl)-1H-1,2,3-triazol-4-yl)methyl)-4-oxo-3,4-dihydroquinazoline-2-carboxylic acid] belongs 135 ± 2.4 µg/mL (≈ 369 µM); to `Cc1cccc(-n2cc(Cn3c(C(=O)O)nc4ccccc4c3=O)nn2)c1` [Compound 6i, 4-Oxo-3-((1-m-tolyl-1H-1,2,3-triazol-4-yl)methyl)-3,4-dihydroquinazoline-2-carboxylic acid], 133 ± 4.2 µg/mL (≈ 369 µM).
Take `COc1cccc(-n2cc(Cn3c(C(=O)O)nc4ccccc4c3=O)nn2)c1` [Compound 6j, 3-((1-(3-Methoxyphenyl)-1H-1,2,3-triazol-4-yl)methyl)-4-oxo-3,4-dihydroquinazoline-2-carboxylic acid]: in series [1], the IC50 turned out to be 214 ± 11 µg/mL (≈ 568 µM).
With `O=C(O)c1nc2ccccc2c(=O)n1Cc1cn(-c2cccc([N+](=O)[O-])c2)nn1` [Compound 6k, 3-((1-(3-Nitrophenyl)-1H-1,2,3-triazol-4-yl)methyl)-4-oxo-3,4-dihydroquinazoline-2-carboxylic acid], the IC50 in series [1] is 701 ± 23.6 µg/mL (≈ 1790 µM).
`O=C(O)c1nc2ccccc2c(=O)n1Cc1cn(-c2ccc(Cl)cc2)nn1` [Compound 6l, 3-((1-(4-Chlorophenyl)-1H-1,2,3-triazol-4-yl)methyl)-4-oxo-3,4-dihydroquinazoline-2-carboxylic acid]: the IC50 in series [1] amounted to 221 ± 11.2 µg/mL (≈ 579 µM).
With `O=C(O)c1nc2ccccc2c(=O)n1Cc1cn(-c2ccc(F)cc2)nn1` [Compound 6m, 3-((1-(4-Fluorophenyl)-1H-1,2,3-triazol-4-yl)methyl)-4-oxo-3,4-dihydroquinazoline-2-carboxylic acid], the IC50 in series [1] turned out to be 172 ± 5.3 µg/mL (≈ 471 µM).
As for `COc1ccc(-n2cc(Cn3c(C(=O)O)nc4ccccc4c3=O)nn2)cc1` [Compound 6o, 3-((1-(4-Methoxyphenyl)-1H-1,2,3-triazol-4-yl)methyl)-4-oxo-3,4-dihydroquinazoline-2-carboxylic acid], the IC50 in series [1] was 125 ± 5.9 µg/mL (≈ 331 µM).
On the same count and under the same terms, to `O=C(O)c1nc2ccccc2c(=O)n1Cc1cn(-c2ccc([N+](=O)[O-])cc2)nn1` [Compound 6p, 3-((1-(4-Nitrophenyl)-1H-1,2,3-triazol-4-yl)methyl)-4-oxo-3,4-dihydroquinazoline-2-carboxylic acid] belongs 789 ± 16.4 µg/mL (≈ 2010 µM); to `O=C(O)c1ccc(-n2cc(Cn3c(C(=O)O)nc4ccccc4c3=O)nn2)cc1` [Compound 6q, 3-((1-(4-Carboxyphenyl)-1H-1,2,3-triazol-4-yl)methyl)-4-oxo-3,4-dihydroquinazoline-2-carboxylic acid], 916 ± 15.5 µg/mL (≈ 2340 µM).
`OC(Cn1cncn1)(Cn1cncn1)c1ccc(F)cc1F` [FLC, fluconazole, reference compound] came in with a hemolysis at 1 h, 1000 μg mL^−1 in series [2] of 78.1%. Besides, the IC50 in series [1] was 15.6 ± 2.2 µg/mL (≈ 50.9 µM).
